According to PubChem BioAssay:
Records with an inconclusive call do not appear.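 Rule for the calls, unless noted: active = viability increase at or above a cutoff of the median across tested compounds plus 3 SD (cut at about 8.5% in these data, passing the limit was not always enough); inconclusive = some gains above the cutoff, reason not given; inactive = the rest.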

Legend:
[1] = S. cerevisiae growth inhibition in permissive medium (OD615), pilot counter-assay for S. cerevisiae lifespan shortening project, permissive growth control (AID 705;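 active = growth inhibition above 25% in both replicates, a cutoff set 3 SD above the mean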); settings: OD615, 24 h, at 10 µM, hits give high values
Outline: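 System: Engineered DeaD yeast | Buffer or medium: SC raffinose/galactose permissive medium | Incubation: Cells pre-grown 4 h, then 24 h compound exposure, 30 °C humidified | Measured by: Absorbance (optical density) at 615 nm | Read-out: Reduction in yeast growth (OD615)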

[2] = S. cerevisiae growth inhibition in restrictive medium, OD615, pilot screen, restrictive growth control, yeast lifespan reduction project (AID 706;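 active = growth inhibition above a set limit, 3 SD over mean compound inhibition, in both replicates, cut at about 43% in these data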;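 note: modified DeaD lifespan yeast strain shifted to restrictive glucose medium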); settings: OD615, 48 h, at 10 µM, hits give high values
Outline: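 Material: modified S. cerevisiae; Medium: glucose-based CSMM-D restrictive medium; Compound dosing: one concentration, 10 µM final, 0.25% DMSO; Incubation: 48 h compound exposure at 30 °C; Measured by: OD615.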

[3] = doxorubicin toxicity protection in MRP-1 cells – H69AR cells, CellTiter-Glo, duplicate, MRP-1 activator project, pilot screen (AID 807); settings: H69AR viability with doxorubicin, CellTiter-Glo luminescence; at 10 µM; hits give high values;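 note: compound pretreatment 18-22 h then 72 h combined with doxorubicin; 0% = doxorubicin alone and 100% = vehicle without doxorubicin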
[4] = viability of HCT116 without oncogenic beta-catenin – human colon tumor cells, pilot screen (AID 823;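 active = cell viability at or below a set limit in both duplicate runs, the limit being the all-compound median minus 4 SD, cut at about 23% in these data, passing the limit was not always enough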;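 note: 0% = wells killed by 20 µM Hyamine and 100% = untreated DMSO cell wells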); settings: HCT116 beta-catenin knockout viability, CellTiter-Glo, 60 h; at 10 µM; hits give low values
[5] = viability of PTEN-null HCT116 cells – cell-based, HCT116 clonal line, CellTiter-Glo, pilot screen (AID 824;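 active = viability at or below 27.92% in each of two runs, the all-compound median minus 4 SD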;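 note: 0% = 20 µM Hyamine control and 100% = vehicle cell control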); settings: HCT116 PTEN-deleted viability, 60 h, at 10 µM, hits give low values
[6] = RAM pathway blockade in budding yeast – dse1pr::URA3 reporter, 5-FOA selection, pilot screen (AID 869;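 active = inhibition over a set limit, the all-compound mean plus 3 SD, in both replicate runs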;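 note: 0% = DMSO wells with no growth and 100% = 10 µM 1-NA-PP1 with full growth; RAM network block rescues cells from 5-FOA so hits raise OD615 growth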); settings: S. cerevisiae dse1pr::URA3 5-FOA growth, OD615, 2 d; at 10 µM; hits give high values; strain carries analog-sensitive mutant Cbk1 kinase
[7] = RAM signaling pathway blockade in yeast – S. cerevisiae, Pdr1DBD-CYC8 efflux-inhibited sensitized strain, primary screen (AID 1298;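 active = RAM network inhibition above 8.4% in each of two replicates, 3 SD over the compound average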;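 note: 0% = DMSO untreated cells without growth and 100% = 10 µM 1-NA-PP1 full growth; higher means more yeast growth rescued from 5-FOA killing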); settings: S. cerevisiae cbk1-as DSE1-URA3 strain, 5-FOA growth OD615, 2 d; at 50 µM; hits give high values

C=CCOc1cccc(C2c3c(oc4ccc(F)cc4c3=O)C(=O)N2CCCN2CCOCC2)c1 (stereo unspecified)
inactive: growth inhibition [1] -4.2% | growth inhibition [2] 2.91% | viability increase [3] -5.54% | viability [4] 93% | viability [5] 93.5% | inhibition [6] -0.045% | RAM network inhibition [7] 1.42%

COc1cccc(C2CC(=O)N3CN(c4cccc(Cl)c4C)CSC3=C2C#N)c1OC (stereo unspecified)
inactive: growth inhibition [1] 5.33% | growth inhibition [2] 19.4% | viability increase [3] -4.11% | viability [4] 73.2% | viability [5] 63.9% | inhibition [6] 3.38% | RAM network inhibition [7] 7.39%

CCC(=O)N1C(C(=O)O)CSC1c1ccc(OC)cc1 (stereo unspecified)
inactive: growth inhibition [1] -0.64% | growth inhibition [2] 6.29% | viability increase [3] -0.61% | viability [4] 98.1% | viability [5] 93.5% | inhibition [6] 1.16% | RAM network inhibition [7] 2.87%

Cc1cccc(NCc2nc(-c3ccccc3)no2)c1
inactive: growth inhibition [1] -2.16% | growth inhibition [2] 9.07% | viability increase [3] 2.88% | viability [4] 107% | viability [5] 106% | inhibition [6] 2.41% | RAM network inhibition [7] 3.44%

C=CCOc1cccc(C2c3c(oc4ccccc4c3=O)C(=O)N2c2ccccn2)c1 (stereo unspecified)
inactive: growth inhibition [1] -8.5% | growth inhibition [2] -8.1% | viability increase [3] -4.17% | viability [4] 79.7% | viability [5] 81.6% | inhibition [6] 2.12% | RAM network inhibition [7] 9.18%

COc1ccc(-n2nnc3c(=O)n(CC(=O)N4CCCCC4)cnc32)cc1
inactive: growth inhibition [1] -0.235% | growth inhibition [2] 4.3% | viability increase [3] -0.73% | viability [4] 96.1% | viability [5] 94.6% | inhibition [6] 0.975% | RAM network inhibition [7] -0.05%

CC(=O)C1=C(C)N=c2s/c(=C/c3ccc4c(c3)OCO4)c(=O)n2C1c1ccc(N(C)C)cc1 (stereo unspecified)
inactive: growth inhibition [1] -9.92% | growth inhibition [2] -9.9% | viability increase [3] -1.24% | viability [4] 93.2% | viability [5] 89.5% | inhibition [6] 1.13% | RAM network inhibition [7] 4.19%

COc1cc(NC(=O)c2onc(C)c2Cl)c(OC)cc1Cl
inactive: growth inhibition [1] -3% | growth inhibition [2] -6.72% | viability increase [3] -5.82% | viability [4] 91.7% | viability [5] 94.5% | inhibition [6] 1.35% | RAM network inhibition [7] 3.23%

Cc1oc2c(c1C(=O)NC(Cc1c[nH]c3ccccc13)C(=O)O)CCCC2 (stereo unspecified)
inactive: growth inhibition [1] -8.56% | growth inhibition [2] -5.62% | viability increase [3] -3.61% | viability [4] 100% | viability [5] 97.6% | inhibition [6] 1.37% | RAM network inhibition [7] 0.1%

COc1ccccc1NC(=O)c1ccc(N)cc1
inactive: growth inhibition [1] -2% | growth inhibition [2] -2.66% | viability increase [3] 0.45% | viability [4] 105% | viability [5] 103% | inhibition [6] 2.87% | RAM network inhibition [7] 2.74%

CCCCCCC1C(C#N)=C(N)OC2=C1C(=O)CCC2 (stereo unspecified)
inactive: growth inhibition [1] -12% | growth inhibition [2] -14.4% | viability increase [3] -2.64% | viability [4] 101% | viability [5] 92% | inhibition [6] 3.6% | RAM network inhibition [7] 4.66%

CCOC(=O)N1CCN(C(=O)c2cc(C)no2)CC1
inactive: growth inhibition [1] -9.98% | growth inhibition [2] -7.27% | viability increase [3] 1.34% | viability [4] 104% | viability [5] 109% | inhibition [6] 1.04% | RAM network inhibition [7] 2.19%

c1ccc(Cn2c(CSc3nnnn3-c3ccccc3)nc3ccccc32)cc1
inactive: growth inhibition [1] 0.645% | growth inhibition [2] 5.56% | viability increase [3] -2.93% | viability [4] 96.3% | viability [5] 95% | inhibition [6] 1.48% | RAM network inhibition [7] 5.11%

O=C1CC(C(=O)Nc2nccs2)C(c2ccccc2)O1 (stereo unspecified)
inactive: growth inhibition [1] -4.84% | growth inhibition [2] -14.8% | viability increase [3] -0.76% | viability [4] 107% | viability [5] 99.3% | inhibition [6] 0.94% | RAM network inhibition [7] 0.09%

O=C(CN1CCN(c2ncccn2)CC1)NCCC1=CCCCC1
inactive: growth inhibition [1] -8.09% | growth inhibition [2] -27.1% | viability increase [3] -2.15% | viability [4] 94% | viability [5] 93.7% | inhibition [6] 1.9% | RAM network inhibition [7] 5.02%

Cc1cccc(-c2nc(CS(=O)CC(=O)NCC3CCCO3)c(C)o2)c1 (stereo unspecified)
inactive: growth inhibition [1] 4.35% | growth inhibition [2] 17.3% | viability increase [3] -2.27% | viability [4] 105% | viability [5] 96.3% | inhibition [6] 0.725% | RAM network inhibition [7] 2.14%

COC(=O)C1C(=O)c2c([nH]c(C(=O)OC3CCCC3C)c2C)CC1C (stereo unspecified)
inactive: growth inhibition [1] -4.87% | growth inhibition [2] -2.27% | viability increase [3] 3.21% | viability [4] 81.2% | viability [5] 72.7% | inhibition [6] 2.68% | RAM network inhibition [7] 3.76%

O=C(c1ccc2nc(N3CCCCC3)sc2c1)N1CCN(Cc2ccc3c(c2)OCO3)CC1
inactive: growth inhibition [1] 2.12% | growth inhibition [2] 1.62% | viability increase [3] 1.03% | viability [4] 54.2% | viability [5] 60.2% | inhibition [6] 0.76% | RAM network inhibition [7] 1.12%
